Here are results for one molecule from article PMC2099187 (The Journal of Cell Biology, 2007).

The structures appear in SMILES notation. Where “and” joins values, the source holds several entries; their conditions need not be identical. Equal entries are not always repeated.

Assay [1] concerns HEK-CLR-RAMP1 cells. In words: CGRP-induced Ca2+ signaling, desensitization and resensitization. Format: cell-based, human. Particulars: SM-19712 10 μM. An outline of the steps:
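HEK-CLR-RAMP1 cells were loaded with Fura-2AM; [Ca2+]i read at 37°C. Single challenge used CGRP 30 nM. For desensitization/resensitization: CGRP 100 nM or vehicle (1 h, 37°C), wash, 0–6 h recovery, CGRP 30 nM rechallenge. Variants: SM-19712 10 μM (20–60 min preincubation, kept throughout); ECE-1 or non-targeting siRNA pools, 72 h; transient ECE-1a-d-GFP. Response given as % of vehicle-treated cells, n ≥ 3.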

Assay [2] deals with HEK-CLR-RAMP1 cells. In words: Endocytosis and degradation of internalized 125I-His8-CGRP. Format: cell-based, human. Particulars: 30 min after internalization; SM-19712 10 μM, bafilomycin A1 0.15 or 1 μM.
The next assay deals with HEK-B2R-V2RCT cells. The assay can be described thus: B2R-V2RCT recycling and colocalization with β-arrestin2-GFP. Format: cell-based, human. The settings on record: 2 h recovery, SM-19712 10 μM. An outline of the steps: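 HEK cells stably expressing HA-tagged B2R or B2R-V2RCT were transiently transfected with β-arrestin2-GFP. Surface receptors were labelled with anti-HA11 (1:100, 30 min, 37°C), then given BK 100 nM for 10 min and recovered in BK-free medium (B2R 1 h; B2R-V2RCT 2 h). SM-19712 10 μM or DMSO was preincubated 20–60 min and kept throughout. Cells were PFA-fixed for confocal imaging; plasma-membrane fraction of fluorescence and colocalization coefficient (0–1) were scored in >20 cells/experiment, n ≥ 3.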

The next assay relates to A549 cells. The assay can be described thus: Resensitization of ATII-induced Ca2+ signaling. Format: cell-based, human. The settings on record: ATII 1 μM 1 h, 1 h recovery; SM-19712 10 μM; endogenous AT1AR and ECE-1. Put shortly: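 A549 cells (native AT1AR, ECE-1) were loaded with Fura-2AM for [Ca2+]i at 37°C. They were preincubated with ATII 1 μM or vehicle (1 h, 37°C), washed, recovered 1 h, then rechallenged with ATII 1 μM. SM-19712 10 μM or DMSO was preincubated 20–60 min and kept throughout. Response was expressed as % of vehicle-treated cells.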

In assay [3] the test system is HEK-CLR-RAMP1+βARR2-GFP cells. In words: Trafficking and colocalization of β-arrestin2-GFP and CLR/RAMP1. The class given is cell-based, human. The settings on record: recovery up to 4 h in CGRP-free medium. An outline of the steps:
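HEK-CLR-RAMP1 cells transiently transfected with β-arrestin2-GFP had surface CLR (HA11) and RAMP1 (Myc) labelled. Cells were given CGRP (2 min to 1 h), washed, and recovered in CGRP-free medium for 1–4 h. SM-19712 10 μM, bafilomycin A1 0.15 or 1 μM, or DMSO was preincubated 20–60 min and kept throughout. After PFA fixation and confocal imaging, β-arrestin2/CLR endosomal colocalization coefficient was measured at 4 h recovery.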

Assay [4] has as its system HEK-CLR-RAMP1 cells. In words: CLR and RAMP1 endocytosis and recycling. The class given is cell-based, human. Put shortly: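 Surface CLR and RAMP1 on HEK-CLR-RAMP1 cells were antibody-labelled via HA11 and Myc epitopes (1:100, 30 min, 37°C). Cells then received CGRP 100 nM for 1 h, were washed, and recovered 0–6 h in CGRP-free medium. Cells were either treated with SM-19712 10 μM (20–60 min preincubation, kept throughout) or transfected 72 h earlier with ECE-1 vs non-targeting siRNA. Confocal scoring gave % total cellular fluorescence at plasma membrane at 6 h.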

In a further assay the test system is HEK cells. The assay can be described thus: BK-induced Ca2+ signaling, desensitization and resensitization. Format: cell-based, human. The settings on record: SM-19712 10 μM. An outline of the steps:
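HEK cells with native B2R were loaded with Fura-2AM and [Ca2+]i read at 37°C, on coverslips or in suspension. Cells were preincubated with BK 100 nM or vehicle (10 min, 37°C), washed, recovered 0–120 min, then rechallenged with BK 100 nM. SM-19712 10 μM, bafilomycin A1 0.15 or 1 μM, or DMSO was preincubated 20–60 min and kept in buffers throughout.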

For assay [5], the target named is T1, recombinant human (rh) ECE-1 (Homo sapiens, UniProt P42892).
T1 sequence (P42892 1-770): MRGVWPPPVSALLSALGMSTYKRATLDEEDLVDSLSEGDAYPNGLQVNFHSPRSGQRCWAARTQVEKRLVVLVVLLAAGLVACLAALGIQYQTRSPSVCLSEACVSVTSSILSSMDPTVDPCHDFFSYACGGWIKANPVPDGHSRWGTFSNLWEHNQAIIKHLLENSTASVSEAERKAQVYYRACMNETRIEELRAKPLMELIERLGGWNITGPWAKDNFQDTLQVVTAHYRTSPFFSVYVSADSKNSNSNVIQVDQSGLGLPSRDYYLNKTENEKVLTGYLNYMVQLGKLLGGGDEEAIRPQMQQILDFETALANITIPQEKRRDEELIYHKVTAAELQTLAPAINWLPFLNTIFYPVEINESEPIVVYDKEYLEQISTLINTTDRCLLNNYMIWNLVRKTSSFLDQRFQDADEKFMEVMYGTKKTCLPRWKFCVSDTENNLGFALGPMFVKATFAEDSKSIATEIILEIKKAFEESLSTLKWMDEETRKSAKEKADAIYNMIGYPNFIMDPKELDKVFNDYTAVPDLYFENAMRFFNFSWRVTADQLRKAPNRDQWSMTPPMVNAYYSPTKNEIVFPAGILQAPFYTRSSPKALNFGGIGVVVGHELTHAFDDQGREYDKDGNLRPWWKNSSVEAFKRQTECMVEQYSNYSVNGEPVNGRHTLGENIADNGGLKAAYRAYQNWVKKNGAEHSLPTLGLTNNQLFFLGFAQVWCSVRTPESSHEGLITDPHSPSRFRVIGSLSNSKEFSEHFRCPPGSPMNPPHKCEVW
The assay can be described thus: Peptide degradation by rhECE-1. Format: biochemical. Particulars: inhibitor 100 μM. An outline of the steps: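 Where used, the ECE-1 inhibitor (100 μM) was preincubated with enzyme on ice for 30 min at matching pH before substrate was added. Products were resolved by reversed-phase HPLC and identified by MALDI TOF/TOF mass spectrometry.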

Turning to `Cc1nn(-c2ccccc2)c(NC(=O)NS(=O)(=O)c2ccc(Cl)cc2)c1C#N.[Na]` [SM-19712], in the assay with HEK-CLR-RAMP1 cells [1] (CGRP 30 nM), the “Effect on response to a single challenge with CGRP ([Ca2+]i)” value is “did not affect magnitude or duration”. The “Effect on desensitization of CGRP-induced Ca2+ signaling” value in the assay on HEK-CLR-RAMP1 cells [1] is given as “did not affect desensitization”. Moreover, in the assay with HEK-CLR-RAMP1 cells [1] (0–6 h recovery), the “Effect on resensitization of CGRP-induced Ca2+ signaling” value is “strongly inhibited resensitization at all times”. In the assay on HEK-CLR-RAMP1 cells [2], the “Effect on degradation of internalized 125I-His8-CGRP” value was “prevented degradation”. Also, the “Change of colocalization coefficient of B2R-V2RCT with β-arrestin2” value in the assay with HEK-B2R-V2RCT cells is “twofold increase”. Moreover, in the assay on HEK-B2R-V2RCT cells (BK 100 nM 10 min), the “Effect on localization of B2R-V2RCT during recovery” value is recorded as “causing it retention in endosomes with β-arrestin2”; the “Reduction of recycling of B2R-V2RCT” value was ~50% and > 50%. In addition, in the assay with A549 cells, the “Effect on resensitization of responses to ATII” value is “did not affect resensitization”. Also, the “Effect on localization of CLR (RAMP1) and β-arrestin2 during recovery” value in assay [3] is “caused their retention in endosomes”. For the same molecule, in the assay with HEK-CLR-RAMP1 cells [4] (6 h recovery after CGRP 100 nM 1 h, SM-19712 10 μM, siRNA 72 h), the “Inhibition of recycling of CLR (CLR at the plasma membrane)” value is above 50%. Also, the “Effect on localization of CLR/RAMP1 after recovery in CGRP-free medium” value with HEK-CLR-RAMP1 cells [4] (CGRP 100 nM 1 h, wash, 6 h recovery) is listed as “caused their retention in endosomes even at 6 h”. Besides, in the assay with HEK cells (BK 100 nM, thiorphan 1 μM, phosphoramidon 1 μM), the “Effect on response to a single BK challenge ([Ca2+]i)” value was “did not affect responses to a single BK challenge”. Also, in the assay with HEK cells (bafilomycin A1 0.15 or 1 μM), the “Effect on desensitization of BK-induced Ca2+ signaling” value was “had no effect”. Further, the “Effect on resensitization of BK-induced Ca2+ signaling” value in the assay on HEK cells (bafilomycin A1 0.15 or 1 μM, 0–120 min recovery) is “had no effect”. Moreover, the “Effect on rhECE-1 degradation of CGRP” value in assay [5] (preincubated with ECE-1 on ice 30 min, pH 5.5) is “abolished”. The “Effect on rhECE-1 degradation of BK” value in assay [5] (rhECE-1 83 nM, pH 5.5 and 7.4) is listed as “prevented this degradation”.
